The record followed here is ChEMBL document CHEMBL3808274, “Discovery and characterization of a novel series of N-phenylsulfonyl-1H-pyrrole picolinamides as positive allosteric modulators of the metabotropic glutamate receptor 4 (mGlu4)” (Bioorg Med Chem Lett, 2016).

In data set [1] the target is T1, Metabotropic glutamate receptor 4 (Homo sapiens, UniProt Q14833). Kind of data set: Positive allosteric modulation of human mGlu4 receptor assessed as increase in glutamate-induced calcium mobilization. In kind it is functional. In outline:
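Calcium mobilization assay in cells expressing human mGlu4; potentiation of the glutamate response measured; EC50 values are the average of n = 3.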

The target in data set [2] is T1, Metabotropic glutamate receptor 4. Put plainly: Positive allosteric modulation of human mGlu4 receptor assessed as increase in glutamate-induced calcium mobilization at 30 uM relative to PHCCC. Type of data set: functional. In outline:
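Calcium mobilization assay at human mGlu4; response amplitude with 30 µM test compound normalized to the standard PHCCC and expressed as %GluMax.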
In general terms: Calcium assays in cells follow changes in intracellular calcium, usually with a dye or a luminescent sensor.

Another data set has as its system Plasma. Kind of data set: Fraction unbound in rat plasma by equilibrium dialysis method. In kind it is ADME, cell-free. The gist of the method:
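Protein binding in rat plasma measured by equilibrium dialysis; fraction unbound (Fu) reported.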

Data set [3] in a line: Plasma clearance in rat at 1 mg/kg, iv. Type of data set: ADME, organism-based. In outline: (§1)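 Rat IV dosing at 1 mg/kg; plasma PK parameters (clearance, half-life, MRT, Vss, AUC) derived from plasma concentration-time profile.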
A short description of data set [4]: Half life in rat at 1 mg/kg, iv. Type of data set: ADME, organism-based. As to conditions: in vivo. The gist of the method: as §1
A short description of data set [5]: Mean residence time in rat at 1 mg/kg, iv. Type of data set: ADME, organism-based. The settings on record: in vivo. The gist of the method:
as §1

Data set [6] can be described thus: Volume of distribution at steady state in rat at 1 mg/kg, iv. Type of data set: ADME, organism-based. As to conditions: in vivo, read-out: Vdss. In outline:
as §1

A short description of data set [7]: AUC in rat at 1 mg/kg, iv. Type of data set: ADME, organism-based. The settings on record: in vivo. The gist of the method: as §1
Data set [8] is described as follows: Systemic plasma concentration in rat at 10 mg/kg, po incubated for 1 hr. Type of data set: ADME, organism-based. The gist of the method:
(§2)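 Rats dosed orally at 10 mg/kg, either with vehicle or co-dosed with 1-aminobenzotriazole (ABT), a pan-irreversible cytochrome P450 inhibitor. At 1 h post-dose, systemic plasma, hepatic portal vein plasma and brain were sampled. Drug concentrations were measured in each matrix, and brain:plasma ratios were derived from these levels.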

Data set [9] can be described thus: Plasma concentration in rat hepatic portal vein at 10 mg/kg, po incubated for 1 hr. In kind it is ADME, organism-based. The gist of the method: (§3)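 Rats dosed orally at 10 mg/kg, with vehicle or co-dosed with the pan-irreversible P450 inhibitor 1-aminobenzotriazole (ABT); samples taken at 1 h from systemic plasma, hepatic portal vein plasma and brain. Brain:plasma and systemic:HPV ratios are calculated from these concentrations.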

Data set [10] in a line: Drug level in rat brain at 10 mg/kg, po incubated for 1 hr. In kind it is ADME, organism-based. The settings on record: read-out: Drug uptake. In outline: as §3
The nature of data set [11]: Systemic plasma concentration in rat at 10 mg/kg, po coadministered with panirreversible P450 inhibitor ABT incubated for 1 hr. Type of data set: ADME, organism-based. The gist of the method:
as §2

The nature of data set [12]: Plasma concentration in rat hepatic portal vein at 10 mg/kg, po coadministered with panirreversible P450 inhibitor ABT incubated for 1 hr. In kind it is ADME, organism-based. The gist of the method: as §3
Data set [13] is described as follows: Drug level in rat brain at 10 mg/kg, po coadministered with panirreversible P450 inhibitor ABT incubated for 1 hr. Type of data set: ADME, organism-based. The settings on record: read-out: Drug uptake. In outline: as §3
The nature of data set [14]: Ratio of drug level in rat brain to plasma at 10 mg/kg, po incubated for 1 hr. In kind it is ADME, organism-based. As to conditions: read-out: BPR. In outline:
as §3

A short description of data set [15]: Ratio of drug level in rat brain to plasma at 10 mg/kg, po coadministered with panirreversible P450 inhibitor ABT incubated for 1 hr. The settings on record: read-out: BPR. In kind it is ADME, organism-based. In outline: as §2
The nature of data set [16]: Ratio of systemic plasma concentration to hepatic portal vein plasma concentration in rat at 10 mg/kg, po. Type of data set: ADME, organism-based. As to conditions: in vivo. The gist of the method: as §3
Data set [17] in a line: Ratio of systemic plasma concentration to hepatic portal vein plasma concentration in rat at 10 mg/kg, po coadministered with panirreversible P450 inhibitor ABT. In kind it is ADME, organism-based. The settings on record: in vivo. In outline:
as §3

A word on the EC50: it is the midpoint of the concentration-response curve. In general, clearance refers to the rate of elimination divided by the concentration. Read a low clearance as a low capacity for elimination. Broadly, the half-life is how long it takes for the measured level to halve. The term MRT denotes the average time that molecules of a dose stay in the body. For orientation: AUC means the area under the concentration-time curve, a measure of exposure. Lower therefore signals low exposure.

T1 sequence (Q14833 whole entry): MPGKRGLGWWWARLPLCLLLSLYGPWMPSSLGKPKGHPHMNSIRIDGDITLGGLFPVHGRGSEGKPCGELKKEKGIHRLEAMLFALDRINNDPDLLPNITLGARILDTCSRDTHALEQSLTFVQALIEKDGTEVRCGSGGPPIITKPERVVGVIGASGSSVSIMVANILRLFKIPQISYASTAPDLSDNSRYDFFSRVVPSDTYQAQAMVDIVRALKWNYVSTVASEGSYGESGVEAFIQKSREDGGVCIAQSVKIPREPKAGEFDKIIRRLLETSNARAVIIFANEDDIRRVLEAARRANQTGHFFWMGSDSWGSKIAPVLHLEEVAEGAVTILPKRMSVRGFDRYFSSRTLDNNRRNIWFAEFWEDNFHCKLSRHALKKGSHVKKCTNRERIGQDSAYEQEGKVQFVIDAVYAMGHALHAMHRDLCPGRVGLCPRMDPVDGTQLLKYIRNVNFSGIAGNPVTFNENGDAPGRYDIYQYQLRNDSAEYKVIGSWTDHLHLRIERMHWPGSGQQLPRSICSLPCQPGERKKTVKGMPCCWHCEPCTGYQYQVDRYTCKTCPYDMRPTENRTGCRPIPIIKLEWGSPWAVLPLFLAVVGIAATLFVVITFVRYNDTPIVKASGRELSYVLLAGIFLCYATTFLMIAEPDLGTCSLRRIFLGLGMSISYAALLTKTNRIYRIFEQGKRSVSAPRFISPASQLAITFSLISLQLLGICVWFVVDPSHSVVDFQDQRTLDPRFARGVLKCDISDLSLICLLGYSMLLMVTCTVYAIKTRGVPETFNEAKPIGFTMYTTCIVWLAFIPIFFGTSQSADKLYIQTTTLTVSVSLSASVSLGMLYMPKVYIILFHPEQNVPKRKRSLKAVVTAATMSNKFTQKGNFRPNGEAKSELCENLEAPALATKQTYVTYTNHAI

`O=C(Nc1ccn(S(=O)(=O)C(F)c2ccccc2F)c1)c1ccccn1` (stereo not drawn): the EC50 in data set [1] is 1020 nM. The %max in data set [2] stood at 71%.

With `Cc1ccc(S(=O)(=O)n2cc(NC(=O)c3ccccn3)cn2)cc1C`, in data set [1], the EC50 came out at 148 nM. In addition, the %max in [2] turned out to be 92.9%. In the data set with Plasma, this compound had a Fu of 0.005.

`O=C(Nc1ccn(S(=O)(=O)Cc2cccc(F)c2)c1)c1ccccn1`: the EC50 in data set [1] turned out to be 572 nM. Also, the %max in data set [2] amounted to 98.6%.

As to `Cc1cccc(CS(=O)(=O)n2ccc(NC(=O)c3ccccn3)c2)c1`, the EC50 in data set [1] came to 4180 nM. Besides, in [2], the %max came out at 112%.

As to `Cc1nc(NC(=O)c2ccccn2)sc1S(=O)(=O)Cc1c(F)cccc1F`, the EC50 in [1] stood at 295 nM. Also, in [2], the %max is 99.3%.

For `Cc1nc(NC(=O)c2ccccn2)sc1S(=O)(=O)Cc1ccccc1Cl`, the EC50 in data set [1] turned out to be 448 nM. Further, the %max in data set [2] came to 94.8%.

For the compound `Cc1cc(S(=O)(=O)n2ccc(NC(=O)c3ccccn3)c2)ccc1Cl`, in data set [1], the EC50 came out at 163 nM. Further, in [2], the %max amounted to 72.2%. The compound further yielded a Fu in the data set on Plasma of 0.004. Moreover, the clearance in data set [3] came out at 86.8 mL/min/kg. This compound also displayed a half-life in data set [4] of 2.78 h. Moreover, the MRT in data set [5] is 1.41 h. Also, the Vd in [6] stood at 7.4 L/kg. The AUC in data set [7] stood at 192 ng·h/mL. In addition, the concentration at 1 h in data set [8] worked out at 7.4 ng/mL; in data set [9], 731 ng/mL; in data set [10] it was 8.1 ng/g; in data set [11] it was 198 ng/mL; in data set [12], 764 ng/mL; in data set [13], 176 ng/g. Besides, the Kp at 1 h in [14] and in [15] was 1 in each case. In addition, the Ratio in data set [16] is on record as below 0.01; in data set [17], 0.26.

As to `O=C(Nc1ccn(S(=O)(=O)c2ccc(C(F)(F)F)cc2)c1)c1ccccn1`, the EC50 in [1] is 739 nM. Further, in [2], the %max was found to be 35.6%.

As for `O=C(Nc1ncc(S(=O)(=O)Cc2ccc(Cl)cc2F)s1)c1ccccn1`, the EC50 in data set [1] came out at 83 nM. Besides, in data set [2], the %max was determined as 35.1%.

For the compound `CCc1nc(NC(=O)c2ccccn2)sc1S(=O)(=O)Cc1c(F)cccc1F`, the EC50 in data set [1] was 150 nM. Moreover, in data set [2], the %max was found to be 109%.

Consider `Cc1cccc(S(=O)(=O)n2ccc(NC(=O)c3ccccn3)c2)c1`, for which, in [1], the EC50 worked out at 104 nM. Also, in data set [2], the %max was 84.8%. The compound further yielded a Fu in the data set with Plasma of 0.001.

Turning to `CCc1nc(NC(=O)c2ccccn2)sc1S(=O)(=O)Cc1ccc(Cl)cc1F`, the EC50 in data set [1] was determined as 217 nM. Moreover, in [2], the %max is 120%.

Turning to `Cc1ccc(S(=O)(=O)n2ccc(NC(=O)c3ccccn3)c2)cc1C`, the EC50 in data set [1] stood at 62 nM. In addition, in data set [2], the %max was determined as 80.3%. The compound also returned a Fu in the data set on Plasma of 0.012. Further, the clearance in data set [3] worked out at 37.2 mL/min/kg. In addition, the half-life in data set [4] amounted to 4.2 h. Also, the MRT in data set [5] is 2.48 h. Further, the Vd in [6] was 5.5 L/kg. Moreover, the AUC in data set [7] was found to be 448 ng·h/mL.

With `O=C(Nc1ccn(S(=O)(=O)c2ccc(F)cc2)c1)c1ccccn1`, the half-maximal effective concentration (EC50) in [1] was 740 nM. In addition, the %max in [2] worked out at 78.8%.

For `O=C(Nc1ccn(S(=O)(=O)Cc2ccc(F)cc2Cl)c1)c1ccccn1`, the EC50 in data set [1] is 84 nM. Also, the %max in [2] turned out to be 122%.

Regarding `O=C(Nc1ccn(S(=O)(=O)Cc2ccccc2F)c1)c1ccccn1`, in data set [1], the EC50 turned out to be 251 nM. The %max in [2] was found to be 117%.

For the compound `Cc1cc(S(=O)(=O)n2ccc(NC(=O)c3ccccn3)c2)ccc1F`, the concentration giving a half-maximal response (EC50) in data set [1] came to 268 nM. In addition, the %max in data set [2] came out at 98.9%.

`O=C(Nc1ccn(S(=O)(=O)Cc2ccc(C(F)(F)F)cc2)c1)c1ccccn1`: the EC50 in [1] was determined as 188 nM. In addition, the %max in data set [2] was 88.7%.

As to `O=C(Nc1ccn(S(=O)(=O)Cc2ccc(F)cc2F)c1)c1ccccn1`, in [1], the EC50 amounted to 190 nM. In data set [2], the %max stood at 109%.

Consider `O=C(Nc1ccn(S(=O)(=O)Cc2ccc(Cl)cc2)c1)c1ccccn1`, for which the EC50 in [1] was determined as 398 nM. In addition, in data set [2], the %max amounted to 140%.

Consider `O=C(Nc1ccn(S(=O)(=O)C(F)(F)c2ccccc2F)c1)c1ccccn1`, for which the EC50 in [1] was above 30000 nM. Besides, in data set [2], the %max was 33.5%.

As to `Cc1ccc(S(=O)(=O)n2ccc(NC(=O)c3ccccn3)c2)cc1`, the EC50 in data set [1] is 122 nM. In [2], the %max was 88.8%. For the same compound, the Fu with Plasma stood at 0.009.

As to `O=C(Nc1ccn(S(=O)(=O)Cc2ccccc2Cl)c1)c1ccccn1`, the EC50 in [1] stood at 174 nM. Also, in data set [2], the %max stood at 119%.

Turning to `O=C(Nc1ccn(S(=O)(=O)c2ccc(Cl)cc2)c1)c1ccccn1`, the EC50 in data set [1] amounted to 1240 nM. In addition, the %max in [2] is 103%. Also, the Fu in the data set on Plasma came out at 0.004.

For the compound `O=C(Nc1ccn(S(=O)(=O)c2ccc(Cl)cn2)c1)c1ccccn1`, the EC50 in data set [1] was 344 nM. Besides, the %max in [2] came to 83%.

In the case of `Cc1nc(NC(=O)c2ccccn2)sc1S(=O)(=O)Cc1ccc(Cl)cc1F`, the EC50 in [1] stood at 4140 nM. Besides, the %max in data set [2] amounted to 112%.

Turning to `Cc1nc(NC(=O)c2ccccn2)sc1S(=O)(=O)Cc1ccc(F)cc1F`, the EC50 in data set [1] is 547 nM. In addition, the %max in data set [2] is 93.5%.

Consider `CC(c1ccccc1)S(=O)(=O)n1ccc(NC(=O)c2ccccn2)c1` (stereo not drawn), for which the EC50 in data set [1] was found to be 2970 nM. Further, the %max in data set [2] is 59.6%.

As to `O=C(Nc1ccn(S(=O)(=O)c2ccc(Cl)nc2)c1)c1ccccn1`, the EC50 in data set [1] is 440 nM. Moreover, the %max in data set [2] worked out at 72.9%.

Turning to `O=C(Nc1cnn(S(=O)(=O)c2ccc(C(F)(F)F)cc2)c1)c1ccccn1`, the EC50 in data set [1] came out at 242 nM. The %max in [2] is 35.3%.

Consider `O=C(Nc1ncc(S(=O)(=O)Cc2ccccc2Cl)s1)c1ccccn1`, for which the EC50 in data set [1] was 189 nM. Moreover, the %max in data set [2] was 30.6%.
